Sampled rows, rich in hits. Any-hit rate of the full collection: about 1.6%.
LMPTP block: LMPTP (human) inhibition; actives 0.22% (n = 360,000); recombinant LMPTP-A, OMFP fluorogenic substrate, fluorescence intensity; P24666; inhibition, % at 20 µM; AID 651560;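 active = compounds that cut the enzyme signal by at least half of the control window in the single-dose screen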;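 also: plate controls were DMSO wells with enzyme plus substrate for no effect and substrate without enzyme for full effect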
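Assay system: LMPTP-A, protein tyrosine phosphatase of low molecular weight / Medium: pH 6.0 Bis-Tris buffer with DTT and Triton X-100 / Schedule: 50 min enzyme reaction at room temperature, protected from light / Measured by: endpoint fluorescence intensity from OMFP dephosphorylation / Read-out basis: % inhibition relative to no-enzyme and uninhibited control wells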
Scp1 inh: inhibitors of human Scp-1 phosphatase; Q9GZU7; Recombinant Scp1, phosphopeptide, malachite green phosphate absorbance; inhibition, % at 20 µM; actives 0.88% (n = 340,000); AID 493091;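 active = inhibition above about 50% at 20 µM, limit read from the data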;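 also: plate controls were DMSO wells with enzyme for no effect and wells lacking enzyme for full effect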
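Test system: SCP-1 phosphatase catalytic domain, residues 76-261; measured by: colorimetric phosphate reagent with accelerator and stabiliser, absorbance at 630 nm; timing: enzyme reaction 45 min at room temperature, colour 5 min, stabilisation 30 min; also added: Phosphorylated 17-residue peptide substrate; compound dosing: one concentration, 20 µM, with 1.0% DMSO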
STEP block: STEP (human) phosphatase inhibition; recombinant STEP, OMFP fluorogenic substrate, fluorescence; inhibition, % at 20 µM; actives 0.25% (n = 360,000);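 active = inhibition at 20 µM, scaled per plate between control wells, above about 37%, limit read from the data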;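 also: 0% = DMSO with enzyme and substrate and 100% = substrate only without enzyme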
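System: STEP (striatal-enriched tyrosine phosphatase) enzyme, cell-free; medium: Bis-Tris pH 6.0 buffer with DTT, detergent; dosing: 20 µM, 1% DMSO; times: reaction 20 min, ambient temperature; detection: fluorescence, 480/540 nm; read-out basis: normalized % inhibition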
F508del corr: correctors of CFTR F508del function in bronchial epithelial cells | AID 720511 | activity (quench increase), % at 7.58 µM | actives 0.36% (n = 350,000) | CFBE cells, YFP halide quenching; stimulated with forskolin plus potentiator P3; % fluorescence drop versus neutral controls;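 active = mean added fluorescence quench of at least 8% versus neutral control, with both replicates also reaching 8%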;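 also: cells transiently co-express mutant CFTR-F508del with the halide-sensitive YFP; corrector assay measuring rescue of mutant channel to the surface after 24 h compound exposure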
SUMO1 PPI mod: SUMO1-SIM interaction modulation; SUMO1 binding to a labelled peptide, TR-FRET, 1 h; inhibition, % at 20 µM; actives 0.33% (n = 360,000); in the data active = inhibition above about 37%
DNMT1 block: DNMT1 (human) enzyme inhibition. DNMT1 molecular beacon, Hinp1I cleavage, fluorescence. actives 0.83% (n = 360,000). AID 588458. P26358. inhibition (reported as % activation of signal), % at 10 µM; in the data active = inhibition above about 50%
* hit, by the source's call; . = no result shown.

SMILES	LMPTP block	Scp1 inh	STEP block	F508del corr	SUMO1 PPI mod	DNMT1 block
COc1cccc(CNS(=O)(=O)c2ccc3c(c2)N(C(C)=O)CCO3)c1	9	24	42*	2	3	24
CCOC(=O)NC(NC(=O)OCC)C(=O)c1ccc(F)cc1	-2	102*	0	.	-1	-5
O=C(O)c1ccc(N=Nc2c(O)ccc3ncccc23)cc1	15	73*	16	0	-13	3
CCCCNC(=O)c1onc(CSc2ccccc2C)c1C(=O)O	-1	-12	0	8.3*	7	-2
CCC(=O)N1CC2(C1)[C@@H](c1ccccc1)[C@H](CO)N2CCC(F)(F)F	.	.	.	3	.	.
CC(=O)Nc1ccc(S(=O)(=O)Nc2nc3ccccc3nc2Nc2cccc(O)c2)cc1	0	-12	-4	1	-5	-4
COc1cccc(S(=O)(=O)N2C[C@H](O)COC[C@@H]3O[C@H](CC(=O)N4CCN(C)CC4)CC[C@H]32)c1	.	.	.	-1	.	.
CC(=O)c1cccc(NC(=O)c2cccc(N3C(=O)c4ccccc4C3=O)c2)c1	3	49	6	0	61*	0
C[C@@H]1CN([C@@H](C)CO)C(=O)c2cccc(NC(=O)Nc3ccc(C(F)(F)F)cc3)c2O[C@H]1CN(C)C(=O)Nc1ccc(F)cc1	.	.	.	1	.	.
O=C(Nc1cccc(C2=NCCN2)c1)Nc1cccc(C2=NCCN2)c1	17	-19	4	8.3*	-31	7
C[C@@H]1CN([C@@H](C)CO)C(=O)Cc2cc(NC(=O)Nc3ccccc3)ccc2O[C@H]1CN(C)Cc1ccc2c(c1)OCO2	.	.	.	-4	.	.
CC(=O)c1cc(NC(=O)c2cccc(C(F)(F)F)c2)c(=O)oc1C	-1	-9	4	11*	-6	4
C[C@@H]1CCCCO[C@@H](CN(C)Cc2ccccc2)[C@H](C)CN([C@H](C)CO)C(=O)c2cc(NC(=O)CCC(F)(F)F)ccc2O1	.	.	.	3	.	.
O=C(N/N=C/C=C/c1ccco1)c1cccnc1	1	16	2	.	11	9
C[C@@H]1CN([C@H](C)CO)C(=O)Cc2cc(NC(=O)CCN3CCOCC3)ccc2O[C@H]1CN(C)C(=O)Nc1ccc(C(F)(F)F)cc1	.	.	.	2	.	.
C[C@H](CO)N1C[C@H](C)[C@H](CN(C)C(=O)NC2CCCC2)Oc2ncc(-c3cccc(F)c3)cc2C1=O	.	.	.	-1	.	.
C[N+]12CCCCC1C(COC(=O)c1ccc3c(c1)OCO3)CCC2 (stereo unspecified)	-1	106*	2	-4	1	2
O=C(C1CCC1)N1CCCCN2[C@H](CO)[C@H](c3ccc(C#CC4CCCC4)cc3)[C@H]2C1	.	.	.	3	.	.
COc1cc([C@H]2c3[nH]c4ccccc4c3C[C@H]3C(=O)N4[C@@H](c5cc(OC)c(OC)c(OC)c5)c5[nH]c6ccccc6c5C[C@H]4C(=O)N23)cc(OC)c1OC	4	0	-3	.	13	52*
COc1ccc(CCNc2ncnc3c2oc2ccccc23)cc1OC	-1	-2	1	9.3*	6	-1
C/C=C/c1ccccc1[C@@H]1[C@H](C#N)N(C(=O)CN2CCOCC2)[C@H]1CO	.	.	.	0	.	.
COc1ccccc1NS(=O)(=O)c1cc(C(=O)N2CCCCCC2)ccc1C	-1	2	0	18*	-3	4
CC(C)C(=O)Nc1ccc2c(c1)C(=O)N(C)[C@H]1CC[C@H](CC(=O)NCC3CC3)O[C@H]1CO2	.	.	.	-1	.	.
O=C(C[C@H]1C=C[C@@H](NC(=O)Nc2ccccc2F)[C@H](CO)O1)NCc1ccc(Cl)cc1	.	.	.	2	.	.
C[C@@H]1CN([C@@H](C)CO)C(=O)c2cc(NC(=O)Nc3ccc(F)cc3)ccc2O[C@@H](C)CCCCO[C@H]1CN(C)C(=O)Cc1ccccc1	.	.	.	0	.	.
c1ccc(-c2nc(NCCCn3ccnc3)c3ccccc3n2)cc1	57*	14	1	-1	6	1
C#CCOCCOCCOCCNc1nc(N2CCN(C(=O)CCCCCCCCCCNC(=O)[C@H](CO)n3cc(CCCSC)nn3)CC2)nc(N2CCN(C(=O)CCCCCCCCCCNC(=O)[C@H](CCCN=C(N)N)n3cc(C[C@@H](C)CC)nn3)CC2)n1	17	63*	19	.	90*	-105
COc1ccc(/C=N/NC(=O)c2cc(O)c(O)c(O)c2)cc1Cn1cc([N+](=O)[O-])cn1	62*	83*	5	3	8	22
